ChEMBL document CHEMBL4396957, “Potent bicyclic inhibitors of malarial cGMP-dependent protein kinase: approaches to combining improvements in cell potency, selectivity and structural novelty” (Bioorg Med Chem Lett, 2019)
The source made the active and inactive calls. The rule behind the calls is not given here.

Experiments:
[1] = target: Maternal embryonic leucine zipper kinase (Homo sapiens) (UniProt Q14680); assay: Inhibition of human MELK at 1 uM relative to control
[2] = target: Receptor-interacting serine/threonine-protein kinase 2 (Homo sapiens) (UniProt O43353); assay: Inhibition of human RIPK2 at 1 uM relative to control
[3] = target: T1, cGMP-dependent protein kinase 1 (Homo sapiens) (UniProt Q13976); assay: Inhibition of recombinant human N-terminal His6-tagged full length PKG1alpha expressed in baculovirus infected Sf21 insect cells upto 1 uM relative to control
T1 sequence (whole entry): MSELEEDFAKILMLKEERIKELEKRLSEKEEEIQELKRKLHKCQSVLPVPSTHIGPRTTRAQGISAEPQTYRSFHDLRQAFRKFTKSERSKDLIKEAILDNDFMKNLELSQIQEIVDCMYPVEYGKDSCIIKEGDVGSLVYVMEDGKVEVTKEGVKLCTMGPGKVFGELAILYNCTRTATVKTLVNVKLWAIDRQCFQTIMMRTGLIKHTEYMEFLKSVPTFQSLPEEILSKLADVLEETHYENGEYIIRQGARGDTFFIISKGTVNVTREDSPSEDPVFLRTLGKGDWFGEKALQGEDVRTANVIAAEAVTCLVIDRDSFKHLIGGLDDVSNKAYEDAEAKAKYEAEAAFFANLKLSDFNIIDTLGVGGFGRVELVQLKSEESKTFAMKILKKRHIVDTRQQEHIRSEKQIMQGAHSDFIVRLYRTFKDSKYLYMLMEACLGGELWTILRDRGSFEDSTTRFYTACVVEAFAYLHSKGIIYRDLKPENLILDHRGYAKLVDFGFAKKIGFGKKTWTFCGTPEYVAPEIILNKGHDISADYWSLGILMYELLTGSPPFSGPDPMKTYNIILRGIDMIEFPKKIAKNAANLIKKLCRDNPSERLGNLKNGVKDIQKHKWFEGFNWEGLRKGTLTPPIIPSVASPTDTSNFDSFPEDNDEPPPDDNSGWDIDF

[4] = target: T1, cGMP-dependent protein kinase 1 (Homo sapiens); assay: Inhibition of recombinant human N-terminal His6-tagged full length PKG1beta expressed in baculovirus infected Sf21 insect cells upto 1 uM relative to control
HepG2 = assay: Cytotoxicity against human HepG2 cells assessed as reduction cell viability incubated for 48 hrs by CellTiter-Glo luminescent cell viability assay; assay type: cell-based; conditions: hepg2, 48 h
Summary of the method: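 HepG2 human liver-derived cells exposed to compound for 48 h in an in vitro viability assay. […]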

Sequence of Receptor-interacting serine/threonine-protein kinase 2 (Homo sapiens) (O43353 whole entry): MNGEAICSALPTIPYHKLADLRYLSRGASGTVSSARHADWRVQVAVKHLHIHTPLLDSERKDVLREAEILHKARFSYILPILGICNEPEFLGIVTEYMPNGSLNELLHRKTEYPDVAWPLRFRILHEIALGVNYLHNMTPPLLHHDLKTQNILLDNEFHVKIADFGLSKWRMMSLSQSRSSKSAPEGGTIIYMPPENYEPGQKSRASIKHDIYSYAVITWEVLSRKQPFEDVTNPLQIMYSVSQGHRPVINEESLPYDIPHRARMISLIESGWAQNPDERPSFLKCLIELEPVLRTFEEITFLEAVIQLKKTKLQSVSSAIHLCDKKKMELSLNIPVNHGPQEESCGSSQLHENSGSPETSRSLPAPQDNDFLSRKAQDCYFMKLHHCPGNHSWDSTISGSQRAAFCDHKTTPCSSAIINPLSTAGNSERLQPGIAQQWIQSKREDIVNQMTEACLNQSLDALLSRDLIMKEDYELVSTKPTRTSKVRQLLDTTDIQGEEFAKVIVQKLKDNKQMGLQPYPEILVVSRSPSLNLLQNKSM
Sequence of Maternal embryonic leucine zipper kinase (Homo sapiens) (Q14680 whole entry, looked up): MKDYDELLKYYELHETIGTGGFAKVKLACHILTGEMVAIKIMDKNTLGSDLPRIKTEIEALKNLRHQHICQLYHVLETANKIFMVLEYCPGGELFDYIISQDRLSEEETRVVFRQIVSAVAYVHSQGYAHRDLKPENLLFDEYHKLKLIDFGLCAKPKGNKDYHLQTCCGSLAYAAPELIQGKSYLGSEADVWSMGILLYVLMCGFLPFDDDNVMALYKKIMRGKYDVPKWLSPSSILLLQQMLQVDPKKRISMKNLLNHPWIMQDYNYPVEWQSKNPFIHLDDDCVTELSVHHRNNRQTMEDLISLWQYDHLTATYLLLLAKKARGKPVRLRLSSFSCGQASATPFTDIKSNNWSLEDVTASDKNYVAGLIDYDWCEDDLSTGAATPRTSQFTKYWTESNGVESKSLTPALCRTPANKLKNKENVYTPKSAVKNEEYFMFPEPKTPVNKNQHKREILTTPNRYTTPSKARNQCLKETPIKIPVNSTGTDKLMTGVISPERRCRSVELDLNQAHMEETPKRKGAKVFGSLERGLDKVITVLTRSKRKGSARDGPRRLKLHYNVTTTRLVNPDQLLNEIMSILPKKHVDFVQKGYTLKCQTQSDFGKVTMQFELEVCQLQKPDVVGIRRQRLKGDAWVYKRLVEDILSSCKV

inhibition [1] | inhibition [2] | SMILES | inhibition [3] | inhibition [4] | Activity (HepG2)
> 90% | 50 to 90% | CN(C)Cc1ccn2c(-c3ccnc(Nc4ccc(N5CCNCC5)cc4)n3)c(C3CC3)nc2c1 | – | – | –
– | – | CN1CCN(c2ccn3c(-c4ccnc(N)n4)c(-c4ccc(F)cc4)nc3c2)CC1 | – | – | Non-Toxic
– | – | CN1CCN(c2ccc3nc(-c4ccc(F)cc4)c(-c4ccnc(N)n4)n3c2)CC1 | – | – | Toxic
50 to 90% | 50 to 90% | CNc1nccc(-c2c(-c3ccc(F)cc3)nc3cc(NCCN(C)C)ccn23)n1 | inactive | inactive | –

SMILES | inhibition [1] | inhibition [2] | inhibition [3] | inhibition [4] | Activity (HepG2)
CN(C)Cc1ccn2c(-c3ccnc(N)n3)c(-c3ccc(F)cc3)nc2c1 | > 90% | 50 to 90% | inactive | inactive | –
